We go through one compound from ChEMBL document CHEMBL1143123, “Novel analogs of D-e-MAPP and B13. Part 2: signature effects on bioactive sphingolipids” (2008).

Experiment [1] deals with MCF7. Briefly: Induction of endogenous C24:1-ceramide formation in human MCF7 cells after 10 hrs. The format is functional. The gist of the method:
(§1)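 MCF7 cells grown in RPMI 1640 with 10% FCS at 37 °C in 5% CO2. Seeded near 50% density and treated 24 h later with compound in ethanol (0.1% final); controls got ethanol alone. Cells washed in cold PBS and extracted. Cer species, Sph and S1P measured by HPLC-MS/MS (C8 column, positive-ion MRM) against internal standards and calibration curves. Results given as pmol/nmol phospholipid phosphate, relative to ethanol controls.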

The test system of experiment [2] is MCF7. Briefly: Induction of endogenous C16-ceramide formation in human MCF7 cells after 10 hrs. The format is functional. The method in brief:
as §1

Experiment [3] concerns MCF7. Briefly: Induction of endogenous C14-ceramide formation in human MCF7 cells after 10 hrs. The format is functional. The gist of the method:
as §1

Experiment [4] concerns MCF7. In words: Increase in endogenous ceramide level in human MCF7 cells upto 10 uM after 24 hrs. The format is functional. The gist of the method: as §1
Experiment [5] deals with MCF7. Briefly: Increase in endogenous ceramide level in human MCF7 cells at 10 uM after 24 hrs. The format is functional. The method in brief:
as §1

Experiment [6] has as its system MCF7. In words: Increase in endogenous sphingosine level in human MCF7 cells >5 uM after 24 hrs. The format is functional, cell-based. The method in brief: as §1
In experiment [7] the test system is MCF7. Briefly: Increase in endogenous C14-ceramide level in human MCF7 cells after 24 hrs. The format is functional. The method in brief:
(§2)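 MCF7 cells grown in RPMI 1640 with 10% FCS at 37 °C, 5% CO2. Seeded at ~50% density (1×10^6 cells), treated 24 h later with compounds in ethanol (0.1% final); controls got ethanol only. Cells washed in cold PBS and lipids extracted. Cer species and Sph quantified by HPLC-MS/MS (MRM, positive ion) against internal standards and calibration curves. Values given as pmol/nmol phospholipid and compared with ethanol controls.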

For experiment [8], the system named is MCF7. In words: Increase in endogenous C16-ceramide level in human MCF7 cells after 24 hrs. The format is functional. The method in brief:
as §2

Experiment [9] concerns MCF7. Briefly: Increase in endogenous C24:1-ceramide level in human MCF7 cells after 24 hrs. The format is functional. The method in brief:
as §1

In experiment [10] the test system is MCF7. Briefly: Increase in endogenous sphingosine level in human MCF7 cells after 24 hrs. The format is functional. The gist of the method:
as §1

Experiment [11] deals with MCF7. In words: Increase in endogenous sphingosine-1-phosphate level in human MCF7 cells after 5 to 10 hrs. The format is functional, cell-based. The gist of the method:
as §1

In experiment [12] the test system is MCF7. Briefly: Increase in endogenous C14-ceramide level in human MCF7 cells at 10 uM within 30 mins. The format is functional. The method in brief: as §2
Experiment [13] deals with MCF7. Briefly: Increase in endogenous sphingosine level in human MCF7 cells at 10 uM after 5 hrs. The format is functional. The method in brief: as §1

Active and inactive are the calls of the source. The calls are words filed in the database; no cut-off is given here.

For the compound `C[C@@H](NC(=O)CCCCCCCCCCCCCCC[n+]1ccccc1)[C@@H](O)c1ccccc1.[Br-]`, the Activity was 142% in experiment [1]; 157% in [2]; 310% in experiment [3]; 260% in experiment [4]; 260% in [5]; “Dose-dependent effect” in experiment [7]. The Activity result in experiment [8] is “Dose-dependent effect”; in experiment [9] it was “Dose-dependent effect”; in experiment [10], “Dose-dependent effect”; in experiment [12], 190%; in experiment [13], 300%. The result in experiment [6] and in [11] was Active.
